Only some compounds are listed: those with a hit (about 3% of all), similar ones and a draw of the others.
SR-BI HDL uptake: inhibitors of SR-BI mediated HDL lipid uptake, primary screen, ldlA[mSR-BI] cells, fluorescence, single point; ldlA[mSR-BI] CHO cells, DiI-HDL uptake fluorescence, 3 h; inhibition, % at 12.5 µM; 320,000 tested, 0.96% active;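 active = mean replicate inhibition of at least 70% and a set share of replicates each scoring 70 or more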;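 also: 0% = median of neutral control wells and 100% = median of positive control wells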
Kir21 inh: inhibitors of mouse Kir2.1 inward-rectifier potassium channel. HEK293-Kir2.1, FluxOR thallium flux fluorescence; hits give low values. B-score at 10 µM. 310,000 tested, 0.85% active. AID 1672, 2009;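 active = fluorescence ratio B-score at or below minus 3 SD of library scores, with starting-brightness B-score within 2 SD, cut at about -4.2 in these data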;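 also: channel flux triggered by added potassium and thallium sulfate stimulus; B-score of peak minus minimum fluorescence over baseline after thallium stimulus; more negative B-score means stronger Kir2.1 block with less thallium influx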
Target sequence (P35561 whole entry, looked up): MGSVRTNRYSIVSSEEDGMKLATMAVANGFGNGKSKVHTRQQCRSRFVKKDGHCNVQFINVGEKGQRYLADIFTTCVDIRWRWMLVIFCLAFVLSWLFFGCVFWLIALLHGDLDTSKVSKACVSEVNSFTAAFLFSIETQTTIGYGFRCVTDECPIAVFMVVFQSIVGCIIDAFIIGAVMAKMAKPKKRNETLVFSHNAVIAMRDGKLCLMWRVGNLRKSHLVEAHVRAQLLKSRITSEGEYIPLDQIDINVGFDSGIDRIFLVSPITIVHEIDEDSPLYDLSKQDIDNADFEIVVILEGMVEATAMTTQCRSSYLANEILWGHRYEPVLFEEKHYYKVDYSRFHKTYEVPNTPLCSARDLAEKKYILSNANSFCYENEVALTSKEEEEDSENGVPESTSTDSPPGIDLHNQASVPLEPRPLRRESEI
TMEM16A act: TMEM16A chloride channel activators or potentiators, primary screen, cell-based, HTS; Anoctamin-1 (Mus musculus), Q8BHY3; HEK293 TMEM16A/YFP-H148Q/I152L, iodide quench fluorescence; hits give low values; B-score at 10 µM; 340,000 tested, 0.3% active;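 active = fluorescence-ratio B-score plate-corrected deviation score at least 3 library SD below zero, with starting fluorescence score within 5 deviations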;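 also: channel opened by trigger with iodide after compound preincubation; score built on the fluorescence ratio of max minus min over baseline; more negative score means more quench and so TMEM16A activation or potentiation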
ANO1 block: TMEM16A chloride channel inhibitors, primary screen, cell-based, HTS | normalized B-score (activity score, 25-100; higher = stronger inhibition) at 10 µM | AID 588511, 2011 | 310,000 tested, 1.2% active | Anoctamin-1 (Mus musculus), Q8BHY3 | HEK293 TMEM16A/YFP iodide influx fluorescence, ionomycin;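 active = ratio plate-corrected score three or more library SD toward inhibition, starting fluorescence score within five deviations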;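 also: score derived from kinetic fluorescence span divided by baseline fluorescence per well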
DNA FID counter: compounds displacing fluorescent DNA intercalator, primary screen, artefact control for HCV NS3 helicase inhibitor project, biochemical, FID fluorescence; 290,000 tested, 0.17% active; DNA fluorescent intercalator displacement; inhibition, % at 7.9 µM; in the data active = inhibition above about 37%;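 also: 0% = vehicle and 100% = reference compound; higher means more ethidium bromide displaced from hairpin DNA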
SR-BI DiI-HDL act: activators of SR-BI mediated DiI-HDL uptake, primary screen, ldlA[mSR-BI] CHO cells, DiI fluorescence; 3 h; 100 = double the neutral-control signal; activation, % at 12.5 µM; 320,000 tested, 0.096% active; AID 504775, 2011;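 active = mean replicate activation of at least 60% and every replicate at or above 60%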;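 also: 0% = median plate neutral-control signal and 100% = twice that signal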
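Test system: SR-BI-overexpressing, LDLR-lacking CHO cells; Medium: Ham's F12 with 0.5% BSA, HEPES 25 mM, pH 7.4; Schedule: 3 h, 37 °C; Technique: bottom-read fluorescence, 550/595 nm.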
An asterisk follows results filed as active; i = inactive; . = no result given.

SMILES | SR-BI HDL uptake | Kir21 inh | TMEM16A act | ANO1 block | DNA FID counter | SR-BI DiI-HDL act
COC(=O)c1c(-c2ccsc2)sc2ccc(-c3cc(OC)c(OC)c(OC)c3)cc12 | 74.8* | . | i | . | . | -74.7
c1ccc(Nc2nc(-c3ccncc3)nc3ccccc23)cc1 | 52.1 | 0.23 | i | i | -5.0 | -52.1
Cc1cc2nc3c(=O)[nH]c(=S)[nH]c3nc2cc1NC(=O)C(F)(F)F | -17.4 | -8.6 | -5.15* | i | -0.8 | 17.4
CC(=O)C1CCN(Cc2ccccc2)CC1 | -28.6 | 0 | i | i | -6.2 | 28.6
Cc1c(NC(=O)C(C)OC(=O)c2ncc(Cl)c(Cl)c2Cl)c(=O)n(-c2ccccc2)n1C (configuration not stated) | -12.6 | -1.13 | i | i | . | 12.6
Cc1ccc(NS(=O)(=O)c2cc(NC(=O)c3cc4c(s3)CCCC4)ccc2C)c(C)c1 | 82.8* | 0.35 | i | i | -3.3 | -82.8
CCc1ccc(CN2CCCC(C(=O)Nc3ccccc3-c3ccc(OC)cc3)C2)o1 (configuration not stated) | -15.6 | -5.92* | i | i | 8.1 | 15.6
CC1=C(C)/C(=N\OS(=O)(=O)c2ccccc2)C=CC1=O | 86.5* | -11.1* | i | i | 3.5 | -86.6
CCOc1ccc2noc3c2c1C(=O)c1ccccc1-3 | 1.5 | -13.5 | i | i | 2.3 | -1.5
CN(C)S(=O)(=O)c1ccc(S(=O)(=O)N(Cc2ccco2)Cc2ccccc2Cl)cc1 | -13.2 | 0.59 | -19.4* | i | -3.8 | 13.2
O=C(NN=Cc1ccccc1OC(F)F)c1cccc(S(=O)(=O)N2CCCC2)c1 | 71.9* | . | i | . | . | -71.9
C[C@@H]1O[C@@H](OC[C@H]2O[C@@H](Oc3cc(O)c4c(=O)cc(-c5ccc(O)c(O)c5)oc4c3)[C@H](O)[C@@H](O)[C@@H]2O)[C@H](O)[C@H](O)[C@H]1O | 10.7 | . | i | . | . | -10.7
N=c1sccn1CC(=O)Nc1cccc(S(N)(=O)=O)c1 | . | 0.03 | i | i | -0.7 | .
CCCCN1CC(=O)N2[C@H]3c4cc(Cl)ccc4OC[C@@H]3[C@H](C(=O)OCC)[C@]2(C)C1=O | -7.9 | . | i | . | . | 7.9
Cc1ccc(C)c(N2CCN(CCCNC(=O)CCn3c(=O)c4cccn4c4cccnc43)CC2)c1 | 68.4 | -0.04 | i | i | 5.8 | -68.4
N=c1sccn1CC(=O)Nc1cc(Cl)ccc1Oc1ccccc1 | -20.5 | -4.79* | i | i | 13.1 | 20.5
COc1ccc(C2=CN3CCCCC3CC2=O)cc1OC (configuration not stated) | -18.5 | . | i | . | . | 18.5
COc1ccc(OC)c(NC(=O)c2cccc(C)c2[N+](=O)[O-])c1 | 72.5* | 1 | i | i | 0.0 | -72.5
Cc1cccc(C)c1NC(=O)CNC(=O)CN1C(=O)NC2(CCc3ccccc32)C1=O (configuration not stated) | -29.3 | . | i | . | . | 29.3
CCOC(=O)CCNC(=O)N1CCCC(N(C)CCc2ccccc2)C1 (configuration not stated) | -30.0 | -0.08 | i | i | -5.2 | 30.0
CCOC(=O)C1=C(C)N=C2SC(C(=O)OC)=CC(=O)N2C1c1ccc(OC)cc1 (configuration not stated) | 38.8 | -5.72* | i | i | -27.0 | -38.8
C=CCNC(=S)N(CC)c1cccc2ccccc12 | -12.6 | -5.32* | i | i | -10.6 | 12.6
COc1cc(S(=O)(=O)Nc2ccc(C)cc2)ccc1N=Cc1c(C)[nH]n(-c2ccc(C)cc2)c1=O | 21.8 | 0.52 | i | i | -5.1 | -21.8
O=C1NC(=S)NC(=O)C1=Cc1ccccc1C(=O)O | -7.2 | . | i | . | . | 7.2
O=C(Cn1cc([N+](=O)[O-])ccc1=O)NCC1COc2ccccc2O1 (configuration not stated) | 7.9 | . | i | . | . | -7.9
SMILES | SR-BI HDL uptake | Kir21 inh | TMEM16A act | ANO1 block | DNA FID counter | SR-BI DiI-HDL act
O=C(COc1cccc2ccccc12)Nc1cc(Cl)ccc1C(=O)O | -22.3 | 1.37 | i | 100* | -8.3 | 22.3
Cc1cccc(NC(=O)[C@H](NC(=O)[C@@H]2Cc3ccccc3CN2)c2ccccc2)c1 | 0.4 | -2.22 | i | i | 23.6 | -0.4
CC1CC(C)CN(S(=O)(=O)c2ccc(C(=O)Nc3nnc(-c4cccs4)o3)cc2)C1 (configuration not stated) | 5.3 | -0.51 | i | i | -25.4 | -5.3
CC(=O)N1CCN(S(=O)(=O)c2cccc(C(=O)Nc3ccccc3N3CCCCC3)c2)CC1 | 1.7 | . | i | . | . | -1.7
O=C(CSc1nnc(COc2ccc(Cl)cc2)o1)N1c2ccccc2CCc2ccccc21 | 74.9* | 2.24 | i | i | -28.3 | -74.9
Cc1ccc(-c2cc(C(=O)Nc3ccncc3)c3ccccc3n2)cc1 | 50.0 | -2.63 | i | i | . | -50.0
O=C(c1ccc(Cl)c(Cl)c1)N(Cc1ccco1)c1ccc(O)cc1 | 15.9 | -4.27* | i | i | -4.3 | -15.9
Cc1cccc(C(=O)NNC(=O)C23CC4CC(CC(C4)C2)C3)c1O | 100.5* | 0.18 | i | i | -6.4 | -100.5
O=C(c1ccc(OCC2CCCO2)cc1)N1CCN(S(=O)(=O)c2cccc(F)c2)CC1 (configuration not stated) | -15.4 | . | i | . | . | 15.4
Clc1ccc(-c2csc(N/N=C/c3ccc4c(c3)OCO4)n2)cc1 | 109.0* | -0.01 | i | i | -5.4 | -109.0
COc1ccc(/C=C(/NC(=O)c2ccccc2)C(=O)N/N=C/c2sccc2C)cc1 | 78.2* | 1.54 | i | i | -20.7 | -78.2
O=C(Nc1cccc(C(F)(F)F)c1)Nc1ccc(N2CCCC2)c(S(=O)(=O)Nc2ccccc2Cl)c1 | 91.0* | 1.28 | i | i | 13.0 | -91.0
COc1ccc(/C=C2\SC(=S)N(CCCC(=O)NNC(=O)c3ccccc3O)C2=O)cc1 | 109.6* | 3.06 | i | i | -8.9 | -109.6
CCCCCCOC1(c2ccccc2)OC(=O)c2ccccc21 (configuration not stated) | 7.3 | 0.35 | i | 25* | 0.3 | -7.3
CCOc1ccccc1C=NNC(=O)CCCCC(=O)NN=Cc1ccccc1OCC | 80.7* | . | i | . | . | -80.7
CCOc1ccc(OCC)c(NC(=O)Nc2ccc3c(c2)N(C)C(=O)CS3)c1 | 87.6* | -0.02 | i | i | -17.3 | -87.6
CNc1nc(NCc2ccccc2)c2ccccc2n1 | -1.0 | -5.4* | i | i | 11.1 | 1.0
Nn1c(Cc2cccc3ccccc23)nnc1SCc1ccccc1 | -10.8 | -4.56* | i | i | -18.5 | 10.8

From PubChem
